This is an account of results in ChEMBL document CHEMBL4706728, “Discovery of a Highly Selective and Potent TRPC3 Inhibitor with High Metabolic Stability and Low Toxicity” (ACS Med Chem Lett, 2021).

Calls of active or inactive are those of the source. No cut-off for these calls is given here.

Data set [1] has as its target T1, Short transient receptor potential channel 3 (Homo sapiens) (UniProt Q13507).
T1 sequence (whole entry): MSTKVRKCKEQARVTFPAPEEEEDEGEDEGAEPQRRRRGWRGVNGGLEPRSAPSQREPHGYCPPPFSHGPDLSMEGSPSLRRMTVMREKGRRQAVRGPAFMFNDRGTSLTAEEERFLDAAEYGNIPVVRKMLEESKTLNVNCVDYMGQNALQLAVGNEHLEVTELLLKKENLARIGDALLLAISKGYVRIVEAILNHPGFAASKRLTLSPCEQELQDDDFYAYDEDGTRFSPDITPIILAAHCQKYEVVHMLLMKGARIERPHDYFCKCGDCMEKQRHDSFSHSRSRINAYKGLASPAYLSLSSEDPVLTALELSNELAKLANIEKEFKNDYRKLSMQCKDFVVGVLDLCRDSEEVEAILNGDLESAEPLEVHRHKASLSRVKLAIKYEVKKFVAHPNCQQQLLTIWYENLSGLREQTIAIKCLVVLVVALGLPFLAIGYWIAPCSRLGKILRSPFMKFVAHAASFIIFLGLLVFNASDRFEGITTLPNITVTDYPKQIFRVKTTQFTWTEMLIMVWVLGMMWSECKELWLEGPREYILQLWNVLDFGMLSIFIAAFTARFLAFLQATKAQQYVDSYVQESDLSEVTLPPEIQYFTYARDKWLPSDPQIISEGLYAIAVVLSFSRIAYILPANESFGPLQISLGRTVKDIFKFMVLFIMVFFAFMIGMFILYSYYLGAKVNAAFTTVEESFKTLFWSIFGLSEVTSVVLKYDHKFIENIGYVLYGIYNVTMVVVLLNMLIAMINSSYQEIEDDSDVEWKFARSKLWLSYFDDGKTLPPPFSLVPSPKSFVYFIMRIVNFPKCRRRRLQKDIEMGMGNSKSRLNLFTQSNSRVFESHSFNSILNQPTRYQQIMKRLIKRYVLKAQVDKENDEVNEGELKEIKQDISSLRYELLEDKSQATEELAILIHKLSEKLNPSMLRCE
Briefly: Inhibition of human TRPC3 expressed in HEK293 cells assessed as inhibition of OAG-induced current at 0.001 to 10 uM by whole cell patch-clamp method. The class given is cell-based. Particulars: dose 0.001-10 µM. A digest of the protocol:
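Whole-cell recordings of hTRPC3 expressed in HEK293 cells, channel activated by 1-oleoyl-2-acetyl-sn-glycerol (membrane-permeable diacylglycerol analogue) instead of GSK1702934A. Inhibitor at a range of concentrations co-perfused with agonist to build a dose–response profile.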
A general note: Patch clamp records ionic current or voltage across a cell membrane.

In data set [2] the target is T2, Short transient receptor potential channel 6 (Mus musculus) (UniProt Q61143).
T2 sequence (whole entry): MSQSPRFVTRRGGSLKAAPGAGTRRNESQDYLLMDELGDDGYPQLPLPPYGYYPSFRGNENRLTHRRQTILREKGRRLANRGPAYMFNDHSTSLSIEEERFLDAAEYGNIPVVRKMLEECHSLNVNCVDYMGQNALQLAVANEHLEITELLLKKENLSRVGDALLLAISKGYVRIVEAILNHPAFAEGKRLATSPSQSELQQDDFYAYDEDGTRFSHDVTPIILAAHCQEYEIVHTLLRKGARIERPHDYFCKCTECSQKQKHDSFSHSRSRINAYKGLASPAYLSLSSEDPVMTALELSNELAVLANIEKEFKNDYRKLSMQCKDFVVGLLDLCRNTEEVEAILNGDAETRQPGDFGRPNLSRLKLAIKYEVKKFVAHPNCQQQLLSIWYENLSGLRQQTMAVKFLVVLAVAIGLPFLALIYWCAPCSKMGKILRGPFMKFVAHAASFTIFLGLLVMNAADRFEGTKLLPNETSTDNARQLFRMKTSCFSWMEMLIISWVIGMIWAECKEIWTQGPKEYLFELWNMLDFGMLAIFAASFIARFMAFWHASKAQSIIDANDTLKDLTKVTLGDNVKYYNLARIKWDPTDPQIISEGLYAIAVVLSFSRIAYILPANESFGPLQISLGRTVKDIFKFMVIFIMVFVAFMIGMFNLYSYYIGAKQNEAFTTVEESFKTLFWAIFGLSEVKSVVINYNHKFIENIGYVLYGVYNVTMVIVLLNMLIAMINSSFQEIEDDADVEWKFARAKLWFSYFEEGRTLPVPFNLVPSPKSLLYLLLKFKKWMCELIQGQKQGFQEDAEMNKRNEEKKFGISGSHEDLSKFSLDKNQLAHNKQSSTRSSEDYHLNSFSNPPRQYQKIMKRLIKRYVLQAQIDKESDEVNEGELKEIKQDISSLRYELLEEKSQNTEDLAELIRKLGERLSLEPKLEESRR
Briefly: Inhibition of mouse TRPC6 expressed in HEK293 cells assessed as inhibition of GSK170-induced current at 10 uM by whole cell patch-clamp method. The class given is cell-based. A digest of the protocol:
(§1)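 TRP channels overexpressed in HEK293 cells (hTRPA1, rTRPV1, rTRPV4, mouse TRPC6, hTRPC7, hTRPM8). Whole-cell patch clamp with Ca2+-free solutions to avoid desensitization. Channels fully activated with high concentrations of their agonists (AITC for TRPA1, capsaicin for TRPV1, GSK1016790A for TRPV4), then 10 μM test compound perfused with agonist. Result expressed as percentage of peak current blocked; mean ± SD.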

Data set [3] deals with Transient receptor potential cation channel subfamily V member 4 (Rattus norvegicus) (UniProt Q9ERZ8). Briefly: Inhibition of rat TRPV4 expressed in HEK293 cells assessed as inhibition of GSK101-induced current at 10 uM by whole cell patch-clamp method. The class given is cell-based. A digest of the protocol:
as §1

The target in data set [4] is Transient receptor potential cation channel subfamily V member 1 (Rattus norvegicus) (UniProt O35433). Briefly: Inhibition of rat TRPV1 expressed in HEK293 cells assessed as inhibition of capsaicin-induced current at 10 uM by whole cell patch-clamp method. The class given is cell-based. A digest of the protocol: as §1
Sequence of Transient receptor potential cation channel subfamily V member 1 (Rattus norvegicus) (O35433 whole entry): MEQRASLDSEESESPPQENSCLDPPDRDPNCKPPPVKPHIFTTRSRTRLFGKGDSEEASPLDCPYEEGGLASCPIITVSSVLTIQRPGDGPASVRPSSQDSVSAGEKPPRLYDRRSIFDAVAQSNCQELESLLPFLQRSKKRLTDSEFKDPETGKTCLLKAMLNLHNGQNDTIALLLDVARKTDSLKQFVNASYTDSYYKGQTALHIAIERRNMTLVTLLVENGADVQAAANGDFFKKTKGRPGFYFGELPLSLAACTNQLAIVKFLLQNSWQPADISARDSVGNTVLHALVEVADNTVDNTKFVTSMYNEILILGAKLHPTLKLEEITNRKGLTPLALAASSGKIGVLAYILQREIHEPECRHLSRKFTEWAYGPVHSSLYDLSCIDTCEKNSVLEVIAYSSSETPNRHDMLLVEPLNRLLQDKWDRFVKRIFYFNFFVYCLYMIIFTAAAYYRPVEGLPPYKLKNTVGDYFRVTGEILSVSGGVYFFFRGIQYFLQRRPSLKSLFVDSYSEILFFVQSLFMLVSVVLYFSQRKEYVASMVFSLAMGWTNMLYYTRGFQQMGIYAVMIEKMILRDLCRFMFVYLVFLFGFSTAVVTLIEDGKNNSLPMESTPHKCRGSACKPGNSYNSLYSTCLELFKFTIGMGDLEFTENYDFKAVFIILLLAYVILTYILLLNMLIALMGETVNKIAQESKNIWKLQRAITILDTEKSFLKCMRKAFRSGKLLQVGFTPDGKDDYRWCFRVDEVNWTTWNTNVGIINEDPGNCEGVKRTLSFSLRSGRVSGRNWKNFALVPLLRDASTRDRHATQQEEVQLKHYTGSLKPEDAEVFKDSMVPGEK
The target in a further data set is ORAI1/STIM1 (Homo sapiens, UniProt Q96D31+Q13586). Briefly: Inhibition of STIM/Orai1 (unknown origin) expressed in HEK293 cells assessed as reduction in thapsigargin-induced Ca2+ influx at 10 uM in presence of Ca2+ by whole cell patch clamp method. The following applies: hek293, 10 µM. The class given is cell-based.
Sequence of ORAI1/STIM1 (Q96D31 whole entry): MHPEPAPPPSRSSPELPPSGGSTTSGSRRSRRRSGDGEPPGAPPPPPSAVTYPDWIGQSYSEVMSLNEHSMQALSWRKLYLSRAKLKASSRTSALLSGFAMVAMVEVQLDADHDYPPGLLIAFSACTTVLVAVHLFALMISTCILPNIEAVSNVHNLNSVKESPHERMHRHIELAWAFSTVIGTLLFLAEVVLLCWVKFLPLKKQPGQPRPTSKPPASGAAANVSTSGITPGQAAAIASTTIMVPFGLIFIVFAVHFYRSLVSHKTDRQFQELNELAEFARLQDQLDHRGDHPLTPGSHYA
Sequence of ORAI1/STIM1 (Q13586 whole entry): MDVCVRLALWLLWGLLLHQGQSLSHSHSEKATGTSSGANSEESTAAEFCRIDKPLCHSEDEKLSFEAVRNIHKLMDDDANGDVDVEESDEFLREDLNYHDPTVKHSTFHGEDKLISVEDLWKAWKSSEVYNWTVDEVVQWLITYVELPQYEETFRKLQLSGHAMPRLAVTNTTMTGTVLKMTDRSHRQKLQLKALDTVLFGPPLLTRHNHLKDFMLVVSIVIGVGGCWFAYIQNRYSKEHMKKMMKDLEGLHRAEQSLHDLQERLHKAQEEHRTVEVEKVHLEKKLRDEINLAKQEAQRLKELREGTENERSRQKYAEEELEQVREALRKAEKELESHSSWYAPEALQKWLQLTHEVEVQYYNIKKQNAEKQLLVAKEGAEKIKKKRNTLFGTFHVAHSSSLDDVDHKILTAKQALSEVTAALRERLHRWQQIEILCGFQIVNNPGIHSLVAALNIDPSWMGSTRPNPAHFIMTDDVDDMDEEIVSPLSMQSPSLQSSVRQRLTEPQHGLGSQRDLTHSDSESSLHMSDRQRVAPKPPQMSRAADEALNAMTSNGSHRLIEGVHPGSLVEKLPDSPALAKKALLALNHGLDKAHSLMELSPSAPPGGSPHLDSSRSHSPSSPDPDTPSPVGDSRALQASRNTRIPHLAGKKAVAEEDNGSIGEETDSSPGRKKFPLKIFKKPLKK
In the next data set the test system is Hippocampal neurone. Briefly: Neuroprotective activity in Sprague-Dawley rat primary hippocampal neurons assessed as reduction in Abeta-induced dendrites damage at 0.25 to 1 uM incubated for 16 hrs by MAP2 staining based assay. Particulars: dose 0.25-1 µM. The class given is functional, tissue-based. An outline of the steps: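 Primary hippocampal neurons from E17 rat embryos, used at 14 DIV. Treated for 16 h with naturally secreted Aβ-containing 7PA2 conditioned medium (CHO medium as control), alone or with test compound at several concentrations. Neurons then immunostained for MAP2 with DAPI, and dendritic length quantified.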

The nature of data set [5]: Binding affinity to human His8-MBP-TRPC3b I395V mutant expressed in baculovirus infected Sf9 cells incubated for 1 hr by LC-MS analysis. A digest of the protocol:
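Purified hTRPC3 protein incubated with compound for 1 h. Free compound removed by repeated size-exclusion chromatography. Methanol added to denature the protein and extract bound compound, which is detected by LC-MS against a prepared control. MS data collected from 2.5 min onward to keep buffer salts out.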

Sequence of Transient receptor potential cation channel subfamily V member 4 (Rattus norvegicus) (Q9ERZ8 whole entry): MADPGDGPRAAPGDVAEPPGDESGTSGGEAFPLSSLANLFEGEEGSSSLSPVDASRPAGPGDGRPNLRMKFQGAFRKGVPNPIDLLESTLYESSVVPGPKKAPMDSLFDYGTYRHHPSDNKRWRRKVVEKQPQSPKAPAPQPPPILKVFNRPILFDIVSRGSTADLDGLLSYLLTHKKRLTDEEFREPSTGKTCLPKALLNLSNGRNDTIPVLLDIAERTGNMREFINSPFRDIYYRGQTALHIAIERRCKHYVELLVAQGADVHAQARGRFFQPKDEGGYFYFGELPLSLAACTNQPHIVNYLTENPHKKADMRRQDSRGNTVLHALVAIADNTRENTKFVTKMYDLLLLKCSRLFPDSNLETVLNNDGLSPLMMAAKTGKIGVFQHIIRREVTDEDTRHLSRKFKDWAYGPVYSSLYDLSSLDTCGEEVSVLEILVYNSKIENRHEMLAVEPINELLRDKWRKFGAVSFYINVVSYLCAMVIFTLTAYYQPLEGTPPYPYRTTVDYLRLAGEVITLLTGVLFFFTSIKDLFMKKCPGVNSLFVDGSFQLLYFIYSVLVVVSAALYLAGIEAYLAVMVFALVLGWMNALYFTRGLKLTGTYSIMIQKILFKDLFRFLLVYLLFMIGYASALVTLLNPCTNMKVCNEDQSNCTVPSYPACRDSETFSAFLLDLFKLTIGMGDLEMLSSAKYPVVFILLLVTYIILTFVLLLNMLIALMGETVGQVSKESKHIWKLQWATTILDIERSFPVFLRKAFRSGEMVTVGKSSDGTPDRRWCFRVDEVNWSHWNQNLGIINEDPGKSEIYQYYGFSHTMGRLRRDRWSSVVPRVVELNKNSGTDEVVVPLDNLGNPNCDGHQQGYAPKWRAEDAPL

On to `CCNC(=O)c1cnn(-c2ccc(-n3ccc(Cl)c(Cl)c3=O)cc2)c1C(F)(F)F`, for which the inhibition (commonly the percentage by which the read-out fell short of the control) in data set [1] was “Active”. Besides, the inhibition in data set [2] was 39%. The inhibition result in data set [3] and in data set [4] was “inactive” throughout. The “inhibition (INH)” value on ORAI1/STIM1 is “Active”. The result (with Hippocampal neurone; in data set [5]) was Active.
